# Screens as filed in PubChem.
# TAAR1 antag – human TAAR1 antagonists, primary screen, Fluo-8 calcium fluorescence, CHO RD-HGA16 cells; Trace amine-associated receptor 1 (Homo sapiens), Q96RJ0; antagonist; inhibition, % at 3 µM; 1.5% of 360,000 active; AID 624466, 2012;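 active = inhibition above a per-plate cutoff, the mean inhibition of test compounds on that plate plus 3 SD, cut at about 49% in these data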;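 note: 0% = DMSO plus EC80 beta-PEA response and 100% = DMSO alone without agonist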
# Target sequence (Q96RJ0 whole entry, looked up): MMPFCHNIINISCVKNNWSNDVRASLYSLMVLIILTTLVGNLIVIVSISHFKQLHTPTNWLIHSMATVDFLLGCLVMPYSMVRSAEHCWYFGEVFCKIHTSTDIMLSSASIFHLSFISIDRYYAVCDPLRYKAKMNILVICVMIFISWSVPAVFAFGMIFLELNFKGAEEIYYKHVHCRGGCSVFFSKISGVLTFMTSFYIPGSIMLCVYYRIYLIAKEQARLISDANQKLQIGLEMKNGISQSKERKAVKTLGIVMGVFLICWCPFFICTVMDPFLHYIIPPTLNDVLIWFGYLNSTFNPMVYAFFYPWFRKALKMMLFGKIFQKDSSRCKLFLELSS
#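 Test system – hTAAR1-expressing CHO RD-HGA16 cells, Gα16-coupled · Also added – β-PEA at EC80 concentration, post-compound challenge · Compound – 3 µM, single point · Incubation – dye loading 75 min at 37 °C, then 30 min room temperature · Measured by – Fluo-8 intracellular calcium dye fluorescence, real-time kinetic reads · Benchmarks – vehicle and agonist controls · Replicates – singlicate, one well per test compound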
# OX1R antag-1 – antagonists of human orexin 1 receptor (OX1R) | Orexin/Hypocretin receptor type 1 (Homo sapiens), O43613 | OX1R-expressing cells, FRET antagonist read-out | inhibition, % at 6.6 µM | 1.8% of 330,000 active | AID 485270, 2010; in the data active = inhibition mostly above about 38%, no sharp cut-off; inactive = mostly below about 40%;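 note: 0% = agonist challenge alone and 100% = reference antagonist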
# Target sequence (O43613 whole entry, looked up): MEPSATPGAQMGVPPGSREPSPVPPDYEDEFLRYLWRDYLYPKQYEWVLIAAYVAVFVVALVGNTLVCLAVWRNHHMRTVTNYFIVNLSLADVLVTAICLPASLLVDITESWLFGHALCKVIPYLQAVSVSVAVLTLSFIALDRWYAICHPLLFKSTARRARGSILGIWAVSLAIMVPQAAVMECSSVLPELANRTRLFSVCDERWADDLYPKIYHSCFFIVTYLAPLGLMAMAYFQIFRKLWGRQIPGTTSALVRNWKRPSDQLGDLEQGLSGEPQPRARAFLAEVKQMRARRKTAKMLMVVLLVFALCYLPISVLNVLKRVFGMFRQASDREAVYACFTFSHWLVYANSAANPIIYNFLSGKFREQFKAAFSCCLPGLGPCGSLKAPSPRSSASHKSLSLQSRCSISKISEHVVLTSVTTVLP
# TAAR1 ag – human TAAR1 agonists, primary screen, Fluo-8 calcium fluorescence, CHO RD-HGA16 cells; Trace amine-associated receptor 1 (Homo sapiens), Q96RJ0; vehicle wells 0%, saturating PEA agonist 100%; activation, % at 3 µM; 0.99% of 360,000 active; AID 624467, 2012;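 active = activation above the mean activation of all test compounds in the run plus 3 SD, cut at about 38% in these data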
#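 System: CHO-derived RD-HGA16 cells with stable Gα16 and human TAAR1 / Times: 17-24 h plating, Fluo-8 75 min 37 °C, 30 min RT / Technique: calcium-sensitive Fluo-8 signal, excitation 470-495, emission 515-575 nm / Measure: % activation relative to PEA EC100 response / Benchmarks: DMSO and PEA EC100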
# CHO parental Ca – ATP-evoked calcium signal inhibitors, parental CHO, primary screen, counter-screen for OX1R antagonist project, cell-based, fluorescence, Fluo-8 calcium dye; AID 463079, 2010; parental CHO-K1, ATP-induced calcium, Fluo-8 fluorescence; 0.63% of 330,000 active; inhibition, % at 5.6 µM;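 active = inhibition above that plate's mean sample inhibition plus 3 SD, cut at about 26% in these data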;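 note: 0% = ATP-challenged DMSO wells and 100% = DMSO wells without ATP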
#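 Assay system – parental CHO cells · Reagent – ATP stimulus · Detection – intracellular calcium via Fluo-8 no-wash fluorescent dye · Evaluation – percent inhibition of ATP-evoked calcium rise, normalized to controls · Controls – ATP wells versus no-ATP DMSO wells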
# GPR7 antagonist – GPR7 receptor antagonists, primary screen, cell-based, fluorescence, single concentration; Neuropeptides B/W receptor type 1 (Homo sapiens), P48145; GPR7-expressing cells, fluorescence antagonist assay; inhibition, % at 4.4 µM; 1.1% of 290,000 active; in the data active = inhibition above about 16%, passing the limit was not always enough;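 note: cells stimulated with the agonist NPW; 0% = agonist with vehicle and 100% = vehicle without agonist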
# OX1R antag-2 – OX1R (HCRTR1) antagonists, primary screen, fluorescence, CHO/OX1R cells, Fluo-8 calcium, orexin A. Fluo-8 calcium fluorescence. inhibition, % at 5 µM. 0.43% of 330,000 active;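 active = inhibition above its plate's threshold, mean inhibition of all tested compounds on the plate plus 3 SD, cut at about 37% in these data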;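 note: 0% = orexin A challenge wells and 100% = SB-334867-A antagonist wells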
# TAAR1 ag confirm – human TAAR1 agonists, retest of hits, confirmation, Fluo-8 calcium fluorescence, CHO RD-HGA16 cells | scaled: DMSO 0%, maximal phenethylamine 100% | 82% of 2,400 active | shares compounds with TAAR1 ag | activation, % at 3 µM;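 active = activation above a cutoff set at the run's mean compound activation plus 3 SD, cut at about 39% in these data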
# Ga16 ag counter – nonselective calcium mobilization agonists, CHO-Ga16 cells, counter-screen for hTAAR1 agonist project, cell-based, fluorescence, CHO-Ga16 parental line; shares compounds with TAAR1 ag; Fluo-8 calcium fluorescence; normalized to maximal ATP response, DMSO zero; activation, % at 3 µM; 50% of 2,400 active; AID 651787, 2012;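 active = activation above the run cutoff, the mean activation over all tested wells plus 3 SD, cut at about 12% in these data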;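 note: 0% = DMSO wells and 100% = maximal ATP response on the peak over basal ratio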
# TAAR1 desens – TAAR1 desensitization by agonist hits, confirmation, counter-screen for TAAR1 agonist project, cell-based, fluorescence, tachyphylaxis; shares compounds with TAAR1 ag; CHO RD-HGA16 hTAAR1, Fluo-8 calcium, beta-PEA response inhibition; inhibition, % at 3 µM; 46% of 2,400 active;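 active = inhibition above the run cutoff, the mean inhibition of all test compounds plus 3 SD, cut at about 49% in these data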;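 note: beta-PEA stimulus applied at its EC80; loss of beta-PEA calcium signal after compound pretreatment read as receptor desensitization; 0% = DMSO with beta-PEA at EC80 and 100% = DMSO alone without agonist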
# Ga16 nonsel ant – inhibition of ATP-evoked calcium response in CHO-Ga16 cells, counter-screen for TAAR1 agonist project, cell-based, fluorescence; 39% of 2,400 active; CHO-Ga16 ATP-induced calcium, Fluo-8 fluorescence; shares compounds with TAAR1 ag; AID 651952, 2012; inhibition, % at 3 µM;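 active = inhibition above the plate's mean compound inhibition plus 3 SD, computed per plate, cut at about 22% in these data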;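 note: 0% = EC80 ATP with DMSO and 100% = DMSO wells without ATP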
# Starred values were filed as active, the others as inactive; nt = no result given; + = active, no number. This is a sample that favours compounds with a hit; in the whole collection about 4.5% have one here.
SMILES,TAAR1 antag,OX1R antag-1,TAAR1 ag,CHO parental Ca,GPR7 antagonist,OX1R antag-2,TAAR1 ag confirm,Ga16 ag counter,TAAR1 desens,Ga16 nonsel ant
CSc1ccc(C(=O)NC2CCSc3ccccc32)cc1 (stereo not drawn),89*,8,65*,-17,23,-2,53*,48*,66*,62*
Cc1ccc(S(=O)(=O)N2CCCCC2CCNC(=O)C(=O)NCc2ccccc2)cc1 (stereo not drawn),-2,26,1,-19,nt,-17,nt,nt,nt,nt
C[C@@H]1CN(c2ccc(N3CCN(C(=O)OC(C)(C)C)C[C@H]3C)cc2C#N)CCN1Cc1ccccc1,-5,nt,-2,nt,nt,nt,nt,nt,nt,nt
Cc1cc(C)c(O)c(NC(=S)NC(=O)Cc2ccccc2)c1,72*,6,95*,-3,19,6,85*,48*,54*,37*
O=C1C=C(c2ccccc2)C(=O)N1Nc1ccccc1,16,27,51*,14,1,26,70*,48*,43,35*
CC1(C(=O)O)CCCN1C(=O)c1cccc(OC(F)(F)F)c1 (stereo not drawn),-21,nt,1,nt,nt,nt,nt,nt,nt,nt
CC(C)(C)c1ccc(S(=O)(=O)NC(=O)C2(C)CCN2C(=O)c2cccc3ccccc23)cc1 (stereo not drawn),-15,nt,46*,nt,nt,nt,66*,14*,12,4
O=C(CNC(=O)c1ccccc1Cl)N/N=C/C=C/c1ccccc1,nt,8,nt,5,-7,-3,nt,3,nt,9
CC(=O)c1cccc(NC(=O)COC(=O)CC2CC3CCC2C3)c1 (stereo not drawn),-16,7,7,-4,nt,-6,nt,nt,nt,nt
Oc1ccc(Br)cc1/C=N/NC(=S)NCCc1ccccc1,21,17,58*,34*,-33,7,74*,41*,45,47*
Cc1ccc(NC(=O)c2cc(-c3ccc(C)c(C)c3O)n[nH]2)cc1C,13,14,1,1,-7,-8,nt,nt,nt,nt
O=C(Cn1cnc2ccccc21)N/N=C/c1cccs1,nt,2,nt,-12,-3,-15,nt,11,nt,0
COC(=O)[C@]12C[C@H](CC(=O)NCc3ccccc3)C(=O)N(Cc3ccccc3)C1=C[C@H](C(C)(C)C)O[C@@H]2C,-39,nt,-1,nt,nt,nt,nt,nt,nt,nt
Cc1cccc2nc(-c3ccccc3)c(-c3ccc(CN4CCC5(CC4)CNc4ccccc45)cc3)nc12,-29,nt,-2,nt,nt,nt,nt,nt,nt,nt
O=C(O)C1C2CCC(C2)C1C(=O)NCCc1ccccc1 (stereo not drawn),nt,2,nt,6,-3,3,nt,2,nt,4
CCCC(C(=O)Nc1ccc(S(=O)(=O)N2CCOCC2)cc1)c1ccccc1 (stereo not drawn),57*,5,96*,11,nt,28,86*,46*,69*,34*
CC(=O)Nc1ccc(OS(=O)(=O)c2ccccc2C)cc1,8,2,1,-7,-7,-21,nt,nt,nt,nt
COc1ccc(C=NNC(=S)NC23CC4CC(CC(C4)C2)C3)cc1OC,-9,nt,1,nt,nt,nt,nt,nt,nt,nt
CC(Cc1ccccc1)N/C=C1/CC(=O)NC1=O (stereo not drawn),54*,9,83*,2,-21,-4,91*,3,40,-2
CCOC(=O)C1=NN(C(=O)c2ccc(OC)cc2)C(O)(c2ccc(Cl)cc2)C1 (stereo not drawn),11,2,65*,-9,-4,-19,80*,64*,41,30*
CN(C)/C=C1\C=C2C(=O)c3ccccc3N2C1=O,87*,10,413*,50*,6,46*,+,+,104*,94*
CC(C)(C)n1nnnc1C(c1ccccn1)N(Cc1ccccc1)Cc1ccc(Cl)cc1 (stereo not drawn),-10,10,6,-2,-1,-20,nt,nt,nt,nt
CC1=NOC(=O)/C1=C\c1ccc(-c2ccccc2Br)o1,75*,nt,46*,nt,13,nt,32,29*,56*,65*
C=CCN1CC(COCc2ccccc2)OCCS1(=O)=O (stereo not drawn),-6,nt,0,nt,nt,nt,nt,nt,nt,nt
N=C1N(/N=C/c2ccccc2)C(=Nc2ccccc2)C(=S)N1c1ccccc1,12,6,46*,-3,-10,-23,4,-1,26,14
SMILES,TAAR1 antag,OX1R antag-1,TAAR1 ag,CHO parental Ca,GPR7 antagonist,OX1R antag-2,TAAR1 ag confirm,Ga16 ag counter,TAAR1 desens,Ga16 nonsel ant
CCCSc1ccc(C(=O)Nc2ccc(F)cc2F)cn1,29,18,67*,8,-1,-24,18,1,-12,2
O=C(CNC(=O)c1ccccc1F)N/N=C\C=C\c1ccccc1,29,-3,42*,1,-11,-9,67*,0,56*,3
CN[C@H]1C[C@H]2c3[nH]c4c(-c5ccccc5)cccc4c3CCN2C[C@H]1[C@H](C)O,3,nt,4,nt,nt,nt,nt,nt,nt,nt
CCC1(c2ccc(F)cc2)NC(=O)N(CC(=O)c2cc(C)n(C3CC3)c2C)C1=O (stereo not drawn),58*,-2,103*,-2,nt,7,98*,51*,52*,32*
CCc1c(-c2ccccc2Br)ncn1CCc1ccccc1OC,53*,nt,44*,nt,nt,nt,70*,11,59*,28*
O=C(Cc1nnc(NC(=O)Nc2ccccc2)s1)Nc1ccccc1,43,6,52*,2,-14,9,65*,2,70*,8
Cc1ccc(-n2nnc3c(=O)n(Cc4cc(C)ccc4C)cnc32)cc1,95*,5,43*,-5,24,-8,71*,35*,87*,53*
CC1=CC2=NC(=O)/C(=C\c3cc(C)n(-c4ccc(F)cc4)c3C)C(=N)N2O1,87*,15,43*,-8,-7,-28,5,8,50*,38*
CCOc1ccc(-c2c(C(=O)N/N=C/c3ccoc3)nnn2-c2nonc2N)cc1,-20,8,92*,-1,-8,-2,66*,29*,6,10
Cc1cccc(C)c1NC(=O)CSc1nnc(C2CCCCC2)o1,-10,22,6,-26,2,-33,nt,nt,nt,nt
COC(=O)CCCCCCCCC(=O)Nc1nc2ccccc2s1,2,51,50*,-17,4,-36,76*,37*,18,5
